High-throughput results (PubChem)
Hits are enriched below; roughly 3.3% of the tested compounds scored in any of these assays.
ATG4B inh – blocks human ATG4B protease cleavage of LC3 substrate; Q9Y4P1; ATG4B cleavage of LC3-PLA2, NBD-HPC fluorescence, 1 h; inhibition, % at 8.33 µM; hit rate 0.51% among 340,000; in the data active means inhibition above about 40%
CendR NRP1 mod – modulators of CendR peptide binding to human neuropilin-1. O14786. FAM-RPARPAR peptide binding to NRP-1, fluorescence polarization. inhibition, % at 25 µM. hit rate 0.85% among 360,000. AID 602438;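 active means inhibition or corrected inhibition above about 18%, plus a signal ratio from 0.5 to 1.5, limit read from the data, passing the limit was not always enough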
Arrestin-AP2 inh – human beta-arrestin and AP2 interaction inhibition | hit rate 0.31% among 340,000 | FITC-arrestin peptide / GST-AP2 beads, flow cytometry; AP2 beta2 appendage carries R879A mutation | inhibition, % at 10 µM;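 active means inhibition above a set limit, near 3 SD of compounds lacking own fluorescence, cut at about 54% in these data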
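Material – AP2 appendage R879A on GSH beads · Buffer or medium – PBS with 0.05% Tween 20 and 0.1% BSA · Probe or stimulus – fluorescein-tagged arrestin peptide at 50 nM final · Incubation – compound with beads 12 min RT, then probe 1 h RT · Detection – high-throughput flow cytometry of beads, ex 488, em 535 nm · Evaluation – percent response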
Myeloid diff MLP – compounds promoting myeloid differentiation; ER-HoxA9 myeloid progenitors, lysozyme-GFP differentiation, flow cytometry; calls only at 10 µM; hit rate 1% among 360,000;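 active means normalized GFP-positive differentiation at or above the plate's own cutoff, the solvent-only control mean plus 3 SD; inconclusive means no clear call, values can overlap the other calls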;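 further: cells exposed to compound for four days before flow analysis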
Granule exo inh – blocks lytic granule exocytosis | TALL-104 LAMP-1 surface exposure, flow cytometry; cells stimulated with thapsigargin and PMA | inhibition, % at 10 µM | hit rate 0.66% among 360,000;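 active means inhibition above about 55%, limit read from the data; inconclusive means no clear call, values can overlap the other calls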
ABCB6 inh 2 – blocks the human ABCB6 transporter. Q9NP58. K562-ABCB6 porphyrin accumulation, flow cytometry, 1 h; stronger effect = lower value. fluorescence ratio to DMSO, % at 10 µM. hit rate 0.19% among 360,000. AID 602162;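 active means fluorescence ratio to DMSO below 75%, the collection mean minus 3 SD; inconclusive means too few cells collected in the well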;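 further: signal is porphyrin accumulated inside mitochondria; lower ratio means ABCB6 inhibition with less porphyrin fluorescence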
Target sequence (Q9NP58 whole entry, looked up): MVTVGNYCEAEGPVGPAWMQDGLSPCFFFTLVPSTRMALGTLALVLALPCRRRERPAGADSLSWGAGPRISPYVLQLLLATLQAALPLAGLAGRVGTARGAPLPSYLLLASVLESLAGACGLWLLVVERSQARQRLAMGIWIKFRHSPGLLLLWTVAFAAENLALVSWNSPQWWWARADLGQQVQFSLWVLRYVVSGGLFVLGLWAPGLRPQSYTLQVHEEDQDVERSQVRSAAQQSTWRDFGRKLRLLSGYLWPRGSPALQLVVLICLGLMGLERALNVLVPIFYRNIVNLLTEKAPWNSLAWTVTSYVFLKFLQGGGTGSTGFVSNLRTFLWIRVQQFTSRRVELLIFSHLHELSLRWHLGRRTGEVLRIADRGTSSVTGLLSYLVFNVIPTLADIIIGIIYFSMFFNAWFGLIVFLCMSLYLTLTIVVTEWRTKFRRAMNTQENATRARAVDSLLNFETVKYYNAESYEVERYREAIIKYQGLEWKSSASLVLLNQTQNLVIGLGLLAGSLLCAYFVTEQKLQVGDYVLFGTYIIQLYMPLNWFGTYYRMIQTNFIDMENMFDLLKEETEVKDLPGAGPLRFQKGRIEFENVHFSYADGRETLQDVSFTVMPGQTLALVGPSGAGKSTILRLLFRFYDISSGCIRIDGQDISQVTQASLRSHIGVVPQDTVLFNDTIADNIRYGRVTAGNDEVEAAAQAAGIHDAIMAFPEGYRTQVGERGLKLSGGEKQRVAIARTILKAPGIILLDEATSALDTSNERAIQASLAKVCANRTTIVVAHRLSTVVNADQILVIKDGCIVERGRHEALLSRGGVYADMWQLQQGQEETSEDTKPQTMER
Arr AP2 CP1 – human beta-arrestin and AP2 interaction inhibition, cherry pick; shares compounds with Arrestin-AP2 inh; inhibition, % at 10 µM; GST-AP2 beads, FITC arrestin peptide binding, flow cytometry; GST-fused beta2-adaptin appendage, R879A mutant; hit rate 2% among 1,300;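 active means inhibition above a set limit, roughly 3 SD of non-fluorescent compound noise, cut at about 38% in these data; inactive means inhibition at or below that limit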;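 further: loss of bead fluorescence from 50 nM FITC arrestin peptide bound to appendage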
GST-FITC bead – disrupts GST binding to glutathione beads, arrestin-AP2 artifact. shares compounds with Arrestin-AP2 inh. GST-fluorescein binding to GSH beads, fluorescence, counter-screen. inhibition, % at 10 µM. hit rate 2% among 1,300;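 active means inhibition above 50%, about 3 SD of the inhibition seen with non-fluorescent compounds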;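 further: fluorescein maleimide labelled GST captured on 4 micron glutathione beads; higher means more loss of bead fluorescence from quenching or blocked binding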
A number is an active result; i = inactive; ? = inconclusive; nt = no result shown.

SMILES | ATG4B inh | CendR NRP1 mod | Arrestin-AP2 inh | Myeloid diff MLP | Granule exo inh | ABCB6 inh 2 | Arr AP2 CP1 | GST-FITC bead
O=C(N=c1ccn(-c2nc3ccccc3nc2NS(=O)(=O)c2ccccc2)cc1)c1cccs1 | i | i | 57.9 | i | i | i | i | 59.9
CCCCNC(=O)c1ccc(SCC(=O)N(CC)CC)c([N+](=O)[O-])c1 | i | i | i | i | i | i | nt | nt
CC(OC(=O)C1CSC2(C)CCC(=O)N12)C(=O)Nc1ccc(F)cc1 (centres undefined) | i | i | i | i | i | i | i | i
O=S(=O)(NCc1ccc2c(c1)OCO2)c1ccc(Cl)s1 | i | i | 105.3 | i | i | i | i | i
COC(=O)Nc1ccc(Cn2cc(C(F)(F)F)ccc2=O)cc1 | i | i | i | i | i | i | nt | nt
COc1ccccc1-n1nnnc1SCC(=O)N(C)C1CCS(=O)(=O)C1 (centres undefined) | i | i | i | i | i | i | nt | nt
CN(C)c1nc(NC(C)(C)C)nc(NC(C)(C)C)n1 | i | i | i | i | i | i | nt | nt
Cc1occc1C(=O)N/N=C/C1=C(N2CCOCC2)C(=C\c2ccc(Cl)cc2Cl)/CC1 | i | i | 98.1 | i | i | i | i | i
O=C(CCNC(=O)c1ccc(Br)cc1)Nc1cc(Cl)ccc1-n1cncn1 | i | i | i | i | i | i | nt | nt
CCOC(=O)C1=C(COC(=O)CCOc2ccc(C)cc2)NC(=O)NC1C (centres undefined) | i | i | i | i | i | i | i | i
CCCN1CCC(=O)N(CCOc2ccccc2)CC1 | i | i | i | i | i | i | nt | nt
COc1ccc(CCCNC(=O)C2CCC(=O)N(Cc3ccccc3F)C2)cc1 (centres undefined) | i | i | i | i | i | i | i | i
O=C(NCc1ccccc1OC(F)(F)F)C1CCC(=O)N(CCc2ccccn2)C1 (centres undefined) | i | i | 57.6 | i | i | i | i | i
COc1ccc(S(=O)(=O)NCC2CCCO2)cc1Cl (centres undefined) | i | i | i | i | i | i | nt | nt
Cn1nnc(NC(=S)NC(=O)c2cccc3c(Cl)cccc23)n1 | i | i | 56 | i | i | i | i | i
COc1cc(OC)c(C(=O)Nc2cccc3ccccc23)cc1OC | i | i | i | i | i | i | nt | nt
Cc1cccc(OCC(O)CNC(=O)c2ccccc2C(=O)O)c1 (centres undefined) | i | i | i | i | i | i | nt | nt
CCOC(=O)c1c(-c2ccccc2Cl)csc1NC(=O)CSc1nc(C)cc(=O)[nH]1 | i | i | i | i | i | i | nt | nt
CCOC(=O)N1CCN(C(=O)CCNS(=O)(=O)c2ccccc2)CC1 | i | i | i | i | i | i | nt | nt
c1nc(SSc2ncnc3nc[nH]c23)c2[nH]cnc2n1 | i | i | i | ? | i | i | nt | nt
COc1cc2c(cc1NC(=O)Nc1ccc(C)cc1)oc1ccccc12 | i | i | i | i | i | i | i | i
Cc1nn(C)cc1S(=O)(=O)N1CCCC(C(=O)O)C1 (centres undefined) | i | i | i | i | i | i | nt | nt
CCOC(=O)C1CCN(C(=O)c2ccc(N3CCOCC3)c([N+](=O)[O-])c2)CC1 | i | i | 64.3 | i | i | i | i | i
O=C(O)C1CCN(C(=O)CSc2nnc3ccccn23)CC1 | i | i | i | i | i | i | nt | nt
Cn1c(C(=O)NC2CCCCC2)cc2c(=O)n3ccccc3nc21 | i | i | 59.6 | i | i | i | i | i
SMILES | ATG4B inh | CendR NRP1 mod | Arrestin-AP2 inh | Myeloid diff MLP | Granule exo inh | ABCB6 inh 2 | Arr AP2 CP1 | GST-FITC bead
CCN1/C(=C/C=C/c2sc3ccccc3[n+]2CC)Sc2ccccc21 | i | i | 75.5 | i | 75.2 | i | i | i
CCn1cnc2cc(NS(=O)(=O)c3ccc(OC)c(OC)c3)ccc21 | i | i | 61.1 | i | i | i | i | i
Nn1c(SCC(=O)N2CCN(S(=O)(=O)c3ccccc3)CC2)nnc1-c1cccs1 | i | i | 99.2 | i | i | i | i | i
COc1ccc(CCN2CC(C(=O)NCCc3ccc(F)cc3)CCC2=O)cc1 (centres undefined) | i | i | i | i | i | i | i | i
NS(=O)(=O)c1ccc(CCNC(=O)CNC(=O)COc2ccccc2)cc1 | i | i | i | i | ? | i | nt | nt
O=C(OCc1ccccc1)N1CCCC1/C=C/CN1CCOCC1 (centres undefined) | i | i | i | i | i | i | nt | nt
CS(=O)(=O)N(CC(=O)N1CCN(Cc2ccccc2)CC1)c1cccc(F)c1 | i | i | i | i | i | i | nt | nt
COc1ccc(C2=NOC(c3nnc(-c4ccccc4)o3)C2)cc1 (centres undefined) | i | i | i | i | i | i | nt | nt
COc1cccc(CNc2ccc3[nH]c(=O)[nH]c3c2)c1OCc1ccc(F)cc1 | i | i | 55.4 | i | i | i | i | i
CC1CCCN(CCCNC(=O)c2ccc3c(c2)N(Cc2ccccc2F)C(=O)c2ccccc2S3(=O)=O)C1 (centres undefined) | i | i | 58.9 | i | i | i | i | i
CC(C)(C)c1cc(C(=O)Nc2cccnc2)cc(C(=O)Nc2cccnc2)c1 | i | i | 61.0 | i | i | i | i | i
Cc1cc(NS(=O)(=O)c2ccccc2)c([N+](=O)[O-])cc1C | i | i | 62 | i | i | i | i | i
COc1ccccc1NNC(=O)C(O)(c1ccccc1OC)c1ccccc1OC | i | i | i | i | i | i | nt | nt
COc1cccc(-c2ncc3ccccc3c2CO)c1 | i | i | i | i | i | i | nt | nt
Cc1cc(OCC(F)(F)C(F)(F)C(F)(F)C(F)(F)C(F)(F)C(F)F)nc(N)n1 | i | i | i | i | i | i | nt | nt
Cc1cc(C)nc(NC(N)=S)n1 | i | i | i | i | i | i | nt | nt
COc1ccc(C(=O)C2CCCN(C(=O)/C=C/c3cnc[nH]3)C2)c(C)c1 (centres undefined) | i | i | i | i | i | i | nt | nt
CC1Cc2ccccc2N1C(=O)C(C)n1cc(C(F)(F)F)cc(Cl)c1=O (centres undefined) | i | i | 68.8 | i | i | i | i | i
Cc1cccc(C(=O)N/C(=C/c2ccco2)C(=O)N2CCCCCC2)c1 | i | i | 66.5 | i | i | i | i | i
Cc1ccc(OC[C@H](O)[C@H](C)NC(C)C)c2c1CCC2 | i | i | i | i | i | i | nt | nt
Cc1cc(C)cc(OCC(=O)Nc2ccc3c(c2)C(=O)c2ccccc2C3=O)c1 | i | i | 97.1 | i | i | i | i | i
O=C(NCc1nnc(SCC(=O)N2CCN(c3ccccc3)CC2)o1)c1c(F)cccc1F | i | i | i | nt | i | i | nt | nt
COc1ccc(S(=O)(=O)N[C@@H](C)C(=O)OCC(=O)Nc2cc3oc4ccccc4c3cc2OC)cc1 | i | i | i | i | i | i | nt | nt
C[C@@H](NC(=O)[C@@H]1Cc2ccccc2CN1C(=O)OC(C)(C)C)C(=O)NCc1ccco1 | i | i | i | i | i | i | nt | nt
